ChEMBL document CHEMBL1143007, “Synthesis and evaluation of 4/5-hydroxy-2,3-diaryl(substituted)-cyclopent-2-en-1-ones as cis-restricted analogues of combretastatin A-4 as novel anticancer agents” (J Med Chem, 2007)
In brackets after ≈: the same amount, converted by molar mass. Activity calls are given as the source filed them. The calls are words filed in the database; no cut-off is given here.

Key:
ECV-304 [1] = experiment: Enhanced mitotic arrest in human ECV304 cells assessed as accumulation at G2/M phase at 1 uM after 24 hrs relative to control; type: functional
Procedure, shortened: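 ECV304 at 1.5 × 10⁶ cells per 90 mm dish in DMEM with 10% FCS overnight, then 1 µM for 24 h in fresh medium. Cells trypsinised, fixed in ice-cold 70% ethanol, treated with trypsin inhibitor and RNase, and stained with propidium iodide in the dark at 4-10 °C for 1 h. Flow cytometry with low gate at 10% of the G1 peak; G1 and G2/M fractions against untreated control.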

HT-29 = experiment: Cytotoxicity against human HT29 cells after 72 hrs by MTT assay; type: cell-based; settings: Homo sapiens, HT-29, 72 h; read-out: IC50
Procedure, shortened: (§1)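 MTT assay. Cells seeded at 5000-10 000 per well and incubated at 37 °C in CO₂ with compound at 1-100 µg/mL in triplicate wells for 72 h, then MTT added. Absorbance read at 540 nm; % cytotoxicity = 100 × (1 − treated/control). IC50 obtained by nonlinear regression; NA means IC50 above 100 µg/mL.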

DU-145 = experiment: Cytotoxicity against human DU145 cells after 72 hrs by MTT assay; type: cell-based; settings: Homo sapiens, DU-145, 72 h; read-out: IC50; procedure, shortened: as §1
KB = experiment: Cytotoxicity against human KB cells after 72 hrs by MTT assay; type: cell-based; settings: Homo sapiens, KB, 72 h; read-out: IC50; procedure, shortened: as §1
L132 = experiment: Cytotoxicity against human L132 cells after 72 hrs by MTT assay; type: cell-based; settings: Homo sapiens, L132, 72 h; read-out: IC50; procedure, shortened: as §1
MIA PaCa-2 = experiment: Cytotoxicity against human MiaPaCa2 cells after 72 hrs by MTT assay; type: cell-based; settings: Homo sapiens, MIA PaCa-2, 72 h; read-out: IC50; procedure, shortened: as §1
[2] = Cytotoxicity against human Hep2 cells after 72 hrs by MTT assay; type: cell-based, HEp-2; settings: Homo sapiens, HEp-2, 72 h; read-out: IC50; procedure, shortened: as §1
[3] = Cytotoxicity against human PA1 cells after 72 hrs by MTT assay; type: cell-based, PA-1; settings: Homo sapiens, PA-1, 72 h; read-out: IC50; procedure, shortened: as §1
[4] = Cytotoxicity against human ECV304 cells after 72 hrs by MTT assay; type: cell-based, ECV-304; settings: Homo sapiens, ECV-304, 72 h; read-out: IC50; procedure, shortened: as §1
HEK293 = experiment: Cytotoxicity against human HEK293 cells after 72 hrs by MTT assay; type: cell-based; settings: Homo sapiens, HEK293, 72 h; read-out: IC50; procedure, shortened: as §1
[5] = Inhibition of tubulin polymerization in bovine brain; set-up: species or system Bos taurus
Procedure, shortened: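 Compounds were added from DMSO stocks, with final DMSO below 0.4%. A340 was read every 60 s, and the area under the curve was taken as polymer amount, with the control set to 100%. IC50 is the concentration giving 50% inhibition.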

[6] = Half life in iv dosed Swiss Albino mouse plasma; type: ADME, organism-based
Procedure, shortened: (§2)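 Swiss albino mice (6-8 weeks, ~25 g) dosed intravenously with compound in a cosolvent formulation diluted in 5% dextrose. Blood drawn by orbital bleed under mild ether at 3, 10, 30 min, 1, 2, 4, 6, 8 and 24 h into EDTA, with no more than five bleeds per mouse. Plasma was solvent-extracted and measured by C18 HPLC against an internal standard and a standard curve. Results are mean ± SD, n = 3.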

[7] = Cmax in iv dosed Swiss Albino mouse plasma; type: ADME, organism-based; set-up: route intravenous; procedure, shortened: as §2
[8] = AUC in iv dosed Swiss Albino mouse plasma; type: ADME, organism-based; procedure, shortened: as §2
Mus musculus = experiment: Volume of distribution in iv dosed Swiss Albino mouse plasma; type: ADME, organism-based; settings: in vivo; procedure, shortened: as §2
[9] = Clearance in iv dosed Swiss Albino mouse plasma; type: ADME, organism-based; procedure, shortened: as §2
[10] = Mean residence time in iv dosed Swiss Albino mouse plasma; type: ADME, organism-based; procedure, shortened: as §2
Homo sapiens = experiment: Antitumor activity in primary tumor colon xenografted Balb/C athymic nude mouse assessed as decreased tumor volume at 20 mg/kg, iv on day 19; type: functional, organism-based; set-up: dose 20 mg/kg
Procedure, shortened: (§3)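 PTC colon tumour cells (15 × 10⁶ cells/100 µL) inoculated subcutaneously in Balb/c athymic nude mice aged 6-8 weeks, about 20 g; 3 animals per group. Dosing began at about 500 mm³: 20 mg/kg i.v. once daily for 14 days, cosolvent formulation diluted in 5% dextrose; controls received vehicle. Caliper volume W×W×L×0.4 every fourth day; regression = (1 − treated/control volume) × 100; Dunnett comparison, p < 0.05.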

[11] = Antitumor activity in primary tumor colon xenografted Balb/C athymic nude mouse assessed as decreased tumor volume at 20 mg/kg, iv on day 22 relative to control; type: functional, Homo sapiens; set-up: scale not given: the % may be the effect or the level left; procedure, shortened: as §3
ECV-304 [12] = experiment: Apoptosis in strongly adherent human ECV304 cells at 10 nM assessed as DNA fragmentation; type: functional, cell-based
Procedure, shortened: (§4)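 ECV304 plated at 2 × 10⁶ cells per 90 mm dish in DMEM with 10% FCS, allowed 5-6 h to reattach, then exposed to 10 nM-1 µM for 24 h in fresh medium; 100 nM positive control. Strongly and loosely adherent cells harvested separately and lysed (1 mM Tris-Cl, 20 mM EDTA pH 8, 1% NP-40).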

ECV-304 [13] = experiment: Apoptosis in strongly adherent human ECV304 cells at 100 nM assessed as DNA fragmentation; type: functional, cell-based; procedure, shortened: as §4
ECV-304 [14] = experiment: Apoptosis in strongly adherent human ECV304 cells at 1000 nM assessed as DNA fragmentation; type: functional, cell-based; procedure, shortened: as §4
ECV-304 [15] = experiment: Apoptosis in loosely adherent human ECV304 cells assessed as DNA fragmentation; type: functional, cell-based; procedure, shortened: as §4
[16] = Cytotoxicity against human primary tumor colon cells; type: cell-based
[17] = Aqueous solubility in phosphate buffer at pH 7.4

Row | Compound | Activity (ECV-304 [1]) [%] | IC50 (HT-29) [µg/mL] | IC50 (DU-145) [µg/mL] | IC50 (KB) [µg/mL] | IC50 (L132) [µg/mL] | IC50 (MIA PaCa-2) [µg/mL] | IC50 [2] [µg/mL] | IC50 [3] [µg/mL] | IC50 [4] [µg/mL] | IC50 (HEK293) [µg/mL] | IC50 [5] [nM] | half-life [6] [min] | Cmax [7] [ng/mL] | AUC [8] [ng·h/mL] | Vdss (Mus musculus) [mL] | clearance [9] [mL/min] | MRT [10] [min] | Activity (ECV-304 [12]) | Activity (ECV-304 [13]) | Activity (ECV-304 [14]) | further results
1 | COc1ccc(C2=C(c3cc(OC)c(OC)c(OC)c3)/C(=N\O)C(O)C2)cc1 (stereo unspecified) | 59 | < 1 | > 100 | < 1 | < 1 | < 1 | < 1 | < 1 | < 1 | 4.2 (≈ 10.9 µM) | 1750 | 28.2 | 7050 | 3840 | 46.56 | 1.15 | 31.8 | inactive | inactive | inactive | Activity (Homo sapiens): Active; Activity [11]: 45.8%; Activity (ECV-304 [15]): Dose-dependent effect; IC50 [16]: 0.271 µg/mL (≈ 0.703 µM); solubility [17]: 360 µM (≈ 139 µg/mL)
2 | COc1ccc(/C=C\c2cc(OC)c(OC)c(OC)c2)cc1O [COMBRETASTATIN A4] | 41 | 5 (≈ 15.8 µM) | 57 (≈ 180 µM) | < 1 | < 1 | < 1 | 5 (≈ 15.8 µM) | < 1 | < 1 | 5.7 (≈ 18 µM) | 980 | 11.4 | 3830 | 920 | 80.82 | 4.86 | 9 | inactive | inactive | inactive | solubility [17]: 123 µM (≈ 38.8 µg/mL)
